Series [1] concerns the target T1, Aromatase (Homo sapiens, UniProt P11511).
T1 sequence (P11511 whole entry): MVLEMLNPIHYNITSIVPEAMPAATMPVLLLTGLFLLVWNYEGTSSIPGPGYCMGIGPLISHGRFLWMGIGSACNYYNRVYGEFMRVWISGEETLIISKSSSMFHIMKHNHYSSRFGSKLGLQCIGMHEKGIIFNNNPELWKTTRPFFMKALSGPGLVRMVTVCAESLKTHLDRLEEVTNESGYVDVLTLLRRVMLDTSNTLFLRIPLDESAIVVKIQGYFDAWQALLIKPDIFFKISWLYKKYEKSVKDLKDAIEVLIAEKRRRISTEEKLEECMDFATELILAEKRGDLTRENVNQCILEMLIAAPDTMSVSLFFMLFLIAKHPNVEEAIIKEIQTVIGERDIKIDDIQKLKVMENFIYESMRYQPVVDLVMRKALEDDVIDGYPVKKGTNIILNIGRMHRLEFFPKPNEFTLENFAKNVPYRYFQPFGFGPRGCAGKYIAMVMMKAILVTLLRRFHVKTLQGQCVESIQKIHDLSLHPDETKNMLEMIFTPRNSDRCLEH
The experiment in a line: Competitive inhibition of human placental microsomal aromatase assessed as [C14]estrone/[C14]estradiol formation using [C14]androstenedione substrate by liquid scintillation counting. The gist of the method:
(§1)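 Twice-washed human term placental microsomes (0.25 mg protein) in 3.5 mL 0.1 M sodium phosphate pH 7.0 with NADP+ 1.71 mM, glucose 6-phosphate 2.85 mM, G6PDH 1.0 unit; [14C]androstenedione 0.075–0.515 μM plus one inhibitor level; 37 °C, 8.0 min (<10% product). Estrogens extracted with ethyl acetate, alumina TLC, counted; duplicates; apparent Ki and inhibition type from weighted Lineweaver-Burk.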

In series [2] the target is T1, Aromatase. The experiment in a line: Apparent inhibition of human placental microsomal aromatase assessed as [C14]estrone/[C14]estradiol formation using 0.075 to 0.515 uM [C14]androstenedione substrate by liquid scintillation counting. Particulars: read-out: Ki(app); call rule not given here. The gist of the method: as §1
For series [3], the target named is T1, Aromatase. The experiment in a line: Inhibition of human placental microsomal aromatase assessed as inhibition of [C14]estrone/[C14]estradiol formation using 1.25 uM [C14]androstenedione substrate at 6.25 uM by liquid scintillation counting. The gist of the method: (§2)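 Screen, run in duplicate: [14C]androstenedione 1.25 μM with inhibitor at 6.25 or 12.5 μM, human placental microsomes (0.25 mg protein/3.0 mL), NADPH-generating system (NADP+ 1.71 mM, glucose 6-phosphate 2.85 mM, G6PDH) in 0.1 M phosphate pH 7.0. 5 min preincubation, then 15.0 min at 37 °C; estrogens separated on alumina TLC and counted; expressed as percent inhibition versus uninhibited controls.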

The target of series [4] is T1, Aromatase. The experiment in a line: Inhibition of human placental microsomal aromatase assessed as inhibition of [C14]estrone/[C14]estradiol formation using 1.25 uM [C14]androstenedione substrate at 12.5 uM by liquid scintillation counting. The gist of the method:
as §2

pKi: −log10 of the molar value.

For `COc1ccc(CS[C@@H]2CC3=CC(=O)CC[C@]3(C)[C@H]3CC[C@]4(C)C(=O)CC[C@H]4[C@H]23)cc1`, in series [1], the “inhibition (INH)” value was “Active”. In addition, in series [2], the pKi is 7.51. In addition, the inhibition at 6.25 µM in series [3] stood at 64%. Besides, the inhibition at 12.5 µM in series [4] came out at 63%.
Regarding `CCN(CC)c1ccc(CS[C@@H]2CC3=CC(=O)CC[C@]3(C)[C@H]3CC[C@]4(C)C(=O)CC[C@H]4[C@H]23)cc1`, in series [3], the inhibition at 6.25 µM stood at 45.1%. Also, the inhibition at 12.5 µM in series [4] was determined as 42.3%.
With `CCN(CC)c1ccc(CS[C@H]2CC(=O)C=C3CC[C@@H]4[C@H](CC[C@]5(C)C(=O)CC[C@@H]45)[C@]32C)cc1`, the inhibition at 6.25 µM in series [3] is 32.2%. Besides, the inhibition at 12.5 µM in series [4] is 36.3%.
Take `C[C@]12CCC(=O)C=C1C[C@@H](SCc1ccccc1)[C@@H]1[C@@H]2CC[C@]2(C)C(=O)CC[C@@H]12`: the “inhibition (INH)” value in series [1] is on record as “Active”. In addition, the negative-log Ki (pKi) in series [2] was 7.16. The inhibition at 6.25 µM in series [3] was 66.7%. Further, the inhibition at 12.5 µM in series [4] came out at 84.1%.
`C[C@@]12C(=CC(=O)C[C@@H]1Sc1ccccc1)CC[C@@H]1[C@@H]2CC[C@]2(C)C(=O)CC[C@@H]12`: in series [3], the inhibition at 6.25 µM was 21.2%. The inhibition at 12.5 µM in series [4] was 24.2%.
With `CCOC(=O)CS[C@@H]1CC2=CC(=O)CC[C@]2(C)[C@H]2CC[C@]3(C)C(=O)CC[C@H]3[C@H]12`, in series [4], the inhibition at 12.5 µM came out at 72.4%.
On to `C[C@]12CCC(=O)C=C1C[C@@H](Sc1ccc(N)cc1)[C@@H]1[C@@H]2CC[C@]2(C)C(=O)CC[C@@H]12`, for which the “inhibition (INH)” value in series [1] was “Active”. The pKi in series [2] was 7.74. In addition, in series [3], the inhibition at 6.25 µM stood at 55.6%. For the same molecule, the inhibition at 12.5 µM in series [4] came to 95%.
`C[C@@]12C(=CC(=O)C[C@@H]1SCc1ccccc1)CC[C@@H]1[C@@H]2CC[C@]2(C)C(=O)CC[C@@H]12`: in series [3], the inhibition at 6.25 µM worked out at 20.8%. For the same molecule, the inhibition at 12.5 µM in series [4] amounted to 15.5%.
In the case of `CCCCS[C@@H]1CC2=CC(=O)CC[C@]2(C)[C@H]2CC[C@]3(C)C(=O)CC[C@H]3[C@H]12`, in series [1], the “inhibition (INH)” value is given as “Active”. Besides, the pKi in series [2] is 7.24. The inhibition at 6.25 µM in series [3] was found to be 62.4%. Moreover, the inhibition at 12.5 µM in series [4] was 74.1%.
Consider `C[C@]12CCC(=O)C=C1C[C@@H](SCCCc1ccccc1)[C@@H]1[C@@H]2CC[C@]2(C)C(=O)CC[C@@H]12`, for which, in series [3], the inhibition at 6.25 µM was found to be 68.4%. Moreover, in series [4], the inhibition at 12.5 µM was determined as 66.4%.
Turning to `COc1ccc(S[C@@H]2CC3=CC(=O)CC[C@]3(C)[C@H]3CC[C@]4(C)C(=O)CC[C@H]4[C@H]23)cc1`, the inhibition at 6.25 µM in series [3] was determined as 35.3%. Further, the inhibition at 12.5 µM in series [4] is 64.9%.
The like results for `C[C@]12CCC(=O)C=C1C[C@@H](Sc1ccccc1)[C@@H]1[C@@H]2CC[C@]2(C)C(=O)CC[C@@H]12` were, in that order, 45.3% and 46.7%.
On to `C[C@]12CCC(=O)C=C1C[C@@H](SCCc1ccccc1)[C@@H]1[C@@H]2CC[C@]2(C)C(=O)CC[C@@H]12`, for which, in series [1], the “inhibition (INH)” value is “Active”. For the same molecule, the pKi in series [2] is 7.21. Moreover, the inhibition at 6.25 µM in series [3] was found to be 75.7%. In addition, the inhibition at 12.5 µM in series [4] was 82.8%.

The values are drawn from ChEMBL document CHEMBL3244366, “Synthesis and biochemical evaluation of inhibitors of estrogen biosynthesis” (J Med Chem, 1978).
